Screening results (PubChem BioAssay)
Only some compounds are listed: those with a hit (about 3.5% of all), similar ones and a draw of the others.
MrgX1 antagonist = antagonists of human MrgX1 receptor, primary screen, HEK293 cells, Fluo-4 calcium flux | BAM8-22 antagonism; active compounds read low | B-score at 10 µM | 310,000 compounds, 1.3% hits;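 active = calcium-response B-score plate-corrected more than 3 library SD below zero, starting fluorescence within 5 deviations, no agonist response on first addition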;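 note: peak minus trough fluorescence over baseline after final BAM8-22 challenge near maximal dose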
Target sequence (Q96LB2 whole entry, looked up): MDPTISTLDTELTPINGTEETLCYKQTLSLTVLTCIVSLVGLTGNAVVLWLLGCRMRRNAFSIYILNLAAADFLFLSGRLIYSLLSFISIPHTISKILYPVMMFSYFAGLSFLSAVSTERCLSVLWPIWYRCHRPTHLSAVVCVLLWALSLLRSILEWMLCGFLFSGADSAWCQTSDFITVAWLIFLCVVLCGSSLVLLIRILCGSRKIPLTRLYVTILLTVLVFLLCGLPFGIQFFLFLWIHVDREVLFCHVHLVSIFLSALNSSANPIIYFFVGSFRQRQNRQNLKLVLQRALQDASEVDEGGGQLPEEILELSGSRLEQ
RGS4 act = RGS4 potentiators or activators, primary screen, cell-based, HEK293 M3R inducible RGS4, calcium flux; B-score at 10 µM; 310,000 compounds, 0.92% hits; carbachol calcium flux Fluo4; active compounds read low;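 active = B-score of the integrated calcium signal more than 4 SD below the library mean, with starting fluorescence not abnormally high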;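 note: negative B-score means reduced calcium response which marks RGS4 activation or potentiation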
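System – HEK293 FlpIn-TREx cells, stable M3R, doxycycline-inducible RGS4 · Reagent – ECmax carbachol challenge · Times – compound preincubation 20 min at room temperature before agonist · Technique – Fluo4 fluorescence kinetic imaging of calcium · Measure – B score of integrated Fluo4 ratio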
MrgX1 allo act = positive allosteric modulators of MrgX1, primary screen, HEK293 cells, Fluo-4 calcium flux; Mas-related G-protein coupled receptor member X1 (Homo sapiens), Q96LB2; FDSS; active compounds read high; B-score at 10 µM; 310,000 compounds, 0.63% hits;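 active = plate-corrected calcium response at least 3 library SD above typical, normal starting fluorescence, not activating the receptor alone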;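 note: compound read alongside a low EC10 to EC30 dose of BAM8-22 agonist; peak minus trough fluorescence over baseline measured at the second addition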
RGS4 block = RGS4 inhibitors, primary screen, cell-based, HEK293 M3R inducible RGS4, calcium flux; Fluo-4 calcium flux; active compounds read high; triggered by carbachol at its EC20; 310,000 compounds, 0.45% hits; B-score at 10 µM; AID 463165, 2010;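 active = B-score, a plate-corrected calcium signal, over three deviations above library mean, with baseline fluorescence within five deviations of library mean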;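 note: RGS4 expression induced by doxycycline in cells with stable M3 receptor; B-score is computed from the integrated fluorescence ratio over baseline after carbachol; higher B-score means a larger calcium signal and so more RGS4 inhibition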
Target sequence (P49798 whole entry, looked up): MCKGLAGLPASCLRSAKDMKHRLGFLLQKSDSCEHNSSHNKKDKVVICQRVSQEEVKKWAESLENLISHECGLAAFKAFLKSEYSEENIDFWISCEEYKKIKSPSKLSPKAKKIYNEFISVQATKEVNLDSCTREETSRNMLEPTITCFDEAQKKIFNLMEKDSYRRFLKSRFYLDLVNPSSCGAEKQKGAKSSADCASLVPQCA
MrgX1 agonist = agonists of human MrgX1 receptor, primary screen, HEK293 cells, Fluo-4 calcium flux. Fluo-4 calcium fluorescence, agonist mode; active compounds read high. B-score at 10 µM. 310,000 compounds, 0.44% hits;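 active = calcium response B-score plate-corrected fluorescence ratio at least 3 library SD, with starting fluorescence B-score inside 5 SD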
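Material: HEK293 cells stably expressing human MrgX1 receptor | Quantity: 15,000 cells per well | Times: Cells plated overnight, dye loaded 0.5 h 37 °C, 0.5 h room temperature | Measured by: Kinetic Fluo-4 NW fluorescence of intracellular calcium | Control set: Positive and negative controls per plate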
Numbers without * were called inactive; i = inactive; . = no result shown.

SMILES | MrgX1 antagonist | RGS4 act | MrgX1 allo act | RGS4 block | MrgX1 agonist
CCN(c1cccc(C)c1)S(=O)(=O)c1cc(CN2C(=O)c3cccnc3C2=O)ccc1OC | i | i | i | i | i
O=C(O)c1ccc(/C=N/NC(=O)C2CC2(c2ccccc2)c2ccccc2)cc1 (configuration not stated) | -5.71* | i | i | i | i
O=C(O)c1c2c(nc3ccccc13)/C(=C/c1ccc(OC(F)F)cc1)CCC2 | i | i | i | i | i
Cc1ccc(C23CC4CC(CC(C(=O)NC(C(=O)O)C(C)C)(C4)C2)C3)cc1 (configuration not stated) | i | i | i | i | i
Cc1ccc(C(=O)COC(=O)C2CC3CCCC(C2)C3=O)cc1[N+](=O)[O-] (configuration not stated) | -5.63* | i | i | i | i
Cc1nc2cc3sc(C)nc3cc2s1 | i | i | i | i | i
CCn1c2ccccc2c2cc(NC(=O)c3ccc(Br)o3)ccc21 | -7.51* | i | i | i | i
O=C(NCCCCO)c1ccc2c3c(cccc13)CC2 | i | i | i | i | i
CN(CCC#N)C(=O)COC(=O)/C=C/c1ccc2c(c1)OCO2 | -5.96* | i | i | i | i
Cc1ccccc1Cn1ccc(NC(=O)c2cnn3c(C(F)(F)F)cc(-c4ccco4)nc23)n1 | i | -7.53* | i | i | i
O=[N+]([O-])c1ccc2nc(NS(=O)(=O)c3ccccc3[N+](=O)[O-])sc2c1 | i | i | 10.2* | i | i
C#CCOCCOCCOCCNc1nc(N2CCN(C(=O)CCCCCCCCCCNC(=O)[C@H]([C@@H](C)CC)n3cc(CCCCN=C(N)N)nn3)CC2)nc(N2CCN(C(=O)CCCCCCCCCCNC(=O)[C@H](CCCCN)n3cc(C)nn3)CC2)n1 | i | . | i | . | 122*
COc1cccc(/C=N/Nc2snc(SC)c2C#N)c1O | -5.44* | i | i | i | i
COc1cc(C(=S)N2CCOCC2)cc(OC)c1OC(=O)c1ccc(C)cc1 | i | i | i | i | i
COc1ccc(C(=O)NCCCn2ccnc2)cc1 | i | i | i | i | i
Cc1ccc(C(=O)N/N=C\c2ccc(OC(=O)c3cccc(F)c3)cc2)cn1 | i | i | i | i | i
N#C/C(=C\c1cccc(O)c1)C(=O)Nc1ccc2c(c1)OCCO2 | i | i | 17.1* | i | i
COCCN1CCN(C(=O)c2ccc3nc(Cc4ccc(OC)c(OC)c4)oc3c2)CC1 | -5.9* | i | i | i | i
COc1ccc(/C=C/C(=O)NCC(=O)N=Nc2c(O)[nH]c3ccc([N+](=O)[O-])cc23)cc1 | i | i | i | i | i
COc1ccc(CCNC(=O)c2ccc3ccccc3n2)cc1 | i | i | i | i | i
C=C1C(=O)O[C@H]2C[C@]3(C)C([C@@H](OC(=O)/C(C)=C/C)[C@H]12)[C@](C)(O)CC[C@H]3O (some centres not stated) | i | i | i | i | i
COc1cccc(-c2ccc(NC(=O)C3CCCN(Cc4cnc(C)n4C)C3)cc2)c1 (configuration not stated) | i | -7.09* | i | i | i
CCOc1ccc(C2C(C#N)=C(N)N3C(=C2C#N)Sc2ccccc23)cc1 (configuration not stated) | -4.83* | i | i | i | i
COc1ccc(C2NC(=O)NC(C)=C2[N+](=O)[O-])cc1 (configuration not stated) | i | i | i | i | i
CC12CCC(=O)N1C(C(=O)NNC(=O)c1ccccc1)CS2 (configuration not stated) | i | i | i | i | i
SMILES | MrgX1 antagonist | RGS4 act | MrgX1 allo act | RGS4 block | MrgX1 agonist
C=CCOc1ccc2c(OC)c3ccoc3nc2c1OC | i | i | i | i | i
Cc1ncc(CO)c(/C=N/NC(=S)Nc2ccc(Cl)c(Cl)c2)c1O | -9.57* | i | i | i | i
O=C(Nc1ccc(C(=O)N2CCCC2)cc1)c1ccc(F)cc1Cl | i | i | i | i | i
Fc1ccc(-n2nnc(-c3ncc[nH]3)n2)cc1 | i | i | i | i | i
Nc1nc(-c2ccccc2)c(-c2ccccc2)n1N | i | i | 9.35* | i | i
COc1ccccc1CNC(=O)CN(c1cccc([N+](=O)[O-])c1)S(C)(=O)=O | i | i | 11* | i | i
Cc1ccc(-n2c(SCC(N)=O)nnc2-c2ccc(S(=O)(=O)N3CCCCC3)cc2)c(C)c1 | i | -7.1* | i | i | i
CCCCN1C(=O)C2(NNc3ccccc3O2)c2ccccc21 (configuration not stated) | -6.05* | i | i | i | i
COc1cc(CN2CCc3ccc(NC(=O)CCc4ccccc4OC)cc3C2)ccc1O | i | i | i | i | i
COc1ccc(C(=O)CSC#N)cc1OC | i | i | i | i | 34.6*
Cc1cccc(N2CCN(C(=O)c3cn(C)c(=O)c4c3c3ccccc3n4C)CC2)c1C | i | i | 9.52* | i | i
S=c1[nH]nc(C2CCCCC2)n1/N=C/c1c(Cl)cccc1Cl | i | i | i | i | i
O=C(CNC1CCCCC1)NN=C(c1ccccc1)c1ccccc1 | i | i | i | i | i
COc1ccc(CCNC(=O)c2nn(C)c3c2CS(=O)(=O)c2ccccc2-3)c(OC)c1 | i | i | i | i | i
COc1ccc(N/N=C(/C(C)=O)N2CCCc3ccccc32)cc1 | i | -7.99* | i | i | i
C/C(=N\O)C(C)(C)Nc1ccc(Br)cc1 | i | i | i | i | 26.5*
COc1cccc(/C=N/NC(=O)N/N=C/c2cccc(OC)c2O)c1O | i | -7.91* | i | i | i
Nn1c(COc2ccccc2F)nnc1SCC(=O)NC1CC1 | i | i | i | i | i
